Calls of active or inactive are those of the source. No cut-off for these calls is given here.
Key:
[1] = target: T1, Angiotensin-converting enzyme (Oryctolagus cuniculus, UniProt P12822); assay: (§1) Inhibition of rabbit lung ACE assessed as reduction in hippuryl-histidyl-leucine substrate by colorimetric assay
T1 sequence (P12822 whole entry): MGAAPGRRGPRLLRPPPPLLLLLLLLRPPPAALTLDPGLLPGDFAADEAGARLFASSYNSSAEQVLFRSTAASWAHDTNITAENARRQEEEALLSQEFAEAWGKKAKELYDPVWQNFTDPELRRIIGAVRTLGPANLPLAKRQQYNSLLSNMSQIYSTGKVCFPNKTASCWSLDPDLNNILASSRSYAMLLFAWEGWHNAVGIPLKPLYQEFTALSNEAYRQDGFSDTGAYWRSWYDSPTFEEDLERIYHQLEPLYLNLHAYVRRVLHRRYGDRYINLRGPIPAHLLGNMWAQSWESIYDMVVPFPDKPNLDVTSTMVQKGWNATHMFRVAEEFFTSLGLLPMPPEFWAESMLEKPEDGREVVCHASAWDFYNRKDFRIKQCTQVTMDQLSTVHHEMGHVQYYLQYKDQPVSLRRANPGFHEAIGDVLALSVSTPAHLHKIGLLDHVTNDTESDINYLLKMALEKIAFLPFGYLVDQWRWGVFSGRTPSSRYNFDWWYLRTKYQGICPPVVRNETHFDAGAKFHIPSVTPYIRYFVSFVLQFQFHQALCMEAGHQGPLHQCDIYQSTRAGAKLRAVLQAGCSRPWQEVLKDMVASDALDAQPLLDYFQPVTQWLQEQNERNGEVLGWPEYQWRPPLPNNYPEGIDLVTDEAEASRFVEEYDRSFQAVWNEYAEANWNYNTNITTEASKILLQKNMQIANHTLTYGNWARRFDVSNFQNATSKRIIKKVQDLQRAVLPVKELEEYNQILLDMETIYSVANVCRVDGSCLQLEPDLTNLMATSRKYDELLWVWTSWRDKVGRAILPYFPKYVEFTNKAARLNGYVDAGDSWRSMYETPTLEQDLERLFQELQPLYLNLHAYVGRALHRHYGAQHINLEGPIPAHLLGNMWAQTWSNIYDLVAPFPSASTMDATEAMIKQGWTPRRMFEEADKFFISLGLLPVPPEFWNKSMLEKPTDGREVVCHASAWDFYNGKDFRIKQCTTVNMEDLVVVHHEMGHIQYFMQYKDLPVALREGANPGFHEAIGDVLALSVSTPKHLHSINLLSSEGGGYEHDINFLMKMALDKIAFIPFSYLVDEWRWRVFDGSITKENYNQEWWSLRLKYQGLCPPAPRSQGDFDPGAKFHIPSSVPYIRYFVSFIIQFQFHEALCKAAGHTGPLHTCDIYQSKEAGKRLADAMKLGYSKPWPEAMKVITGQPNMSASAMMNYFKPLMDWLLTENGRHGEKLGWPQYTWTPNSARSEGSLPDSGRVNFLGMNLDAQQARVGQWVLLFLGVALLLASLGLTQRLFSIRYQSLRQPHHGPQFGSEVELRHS
In short: (§2)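 ACE came from a rabbit lung homogenate in 0.05 M sodium borate, pH 8.2, 0.3 M NaCl, 0.5% Triton X-100 at 4 °C, centrifuged. Enzyme was preincubated with compound for 10 min at 37 °C, then run for 30 min at 37 °C with 5 mM HHL stock in borate/NaCl buffer. Hippuric acid was derivatised with pyridine and benzenesulfonyl chloride and read at 410 nm. IC50 was taken from % inhibition versus concentration curves; means of three experiments.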

[2] = target: T2, Angiotensin-converting enzyme (Oryctolagus cuniculus) (UniProt P12822); assay: Inhibition of rabbit lung ACE assessed as reduction in hippuryl-histidyl-leucine substrate at 3 uM by colorimetric assay
T2 sequence (whole entry): T1 sequence (P12822 whole entry)
In short: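 Rabbit lung homogenised (1 g in 10 mL of 0.05 M sodium borate, pH 8.2, with 0.3 M NaCl and 0.5% Triton X-100, 4 °C) and centrifuged to give the ACE source. Enzyme and test solution preincubated 10 min at 37 °C. The reaction was started with borate/NaCl buffer plus 5 mM HHL stock and run 30 min at 37 °C. Released hippuric acid was reacted with pyridine and benzenesulfonyl chloride, and the yellow product read at 410 nm. Inhibition% = 100 − (T/C)×100.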

[3] = target: T2, Angiotensin-converting enzyme (Oryctolagus cuniculus); assay: as §1; in short: as §2

CCCCc1nc(Cl)c(C2CC(c3cc(OC)c(OC)c(OC)c3)=NN2C(C)=O)n1C (stereo not given)
IC50 [1]: 2120 µM

CCCCc1nc(Cl)c(C2CC(c3ccc(Cl)s3)=NN2C(C)=O)n1C (stereo not given)
IC50 [1]: 1800 µM

O=C(/C=C/c1ccc(O)c(O)c1)c1ccc(O)cc1O [BUTEIN]
IC50 [1]: 730 µM

CCCCc1nc(Cl)c(/C=C/C(=O)c2ccco2)n1C
inhibition [2]: Active

O=c1cc(-c2ccc(O)cc2)oc2cc(O)cc(O)c12 [APIGENIN]
IC50 [1]: 280 µM

CCCCc1nc(Cl)c(/C=C/C(=O)c2cccc3ccccc23)n1C
inhibition [2]: Active

CCCCc1nc(Cl)c(/C=C/C(=O)c2ccc([N+](=O)[O-])cc2)n1C
inhibition [2]: Active

CCCCc1nc(Cl)c(/C=C/C(=O)c2cccc(Br)n2)n1C
inhibition [2]: Active

CCCCc1nc(Cl)c(/C=C/C(=O)c2ccc[nH]2)n1C
inhibition [3]: Dose-dependent effect
IC50 [1]: 2.24 µM

CCCCc1nc(Cl)c(/C=C/C(=O)c2ccc3oc4ccccc4c3c2)n1C
inhibition [2]: Active

CCCCc1nc(Cl)c(C2CC(c3ccc4sc5ccccc5c4c3)=NN2C(C)=O)n1C (stereo not given)
IC50 [1]: 2010 µM

CCCCc1nc(Cl)c(C2CC(c3ccco3)=NN2C(C)=O)n1C (stereo not given)
IC50 [1]: 2350 µM

CCCCc1nc(Cl)c(C2CC(c3ccc([N+](=O)[O-])cc3)=NN2C(C)=O)n1C (stereo not given)
IC50 [1]: 2220 µM

CCCCc1nc(Cl)c(C2CC(c3ccc(OC)cc3)=NN2C(C)=O)n1C (stereo not given)
IC50 [1]: 2330 µM

CCCCc1nc(Cl)c(/C=C/C(=O)c2cccnc2)n1C
inhibition [2]: Active

CCCCc1nc(Cl)c(/C=C/C(=O)c2ccc3c(c2)c2ccccc2n3C)n1C
inhibition [2]: Active

CCCCc1nc(Cl)c(/C=C/C(=O)c2ccc3ccccc3c2)n1C
inhibition [2]: Active

CCCCc1nc(Cl)c(/C=C/C(=O)c2ccc(Cl)s2)n1C
inhibition [3]: Dose-dependent effect
IC50 [1]: 3.6 µM
inhibition [2]: Active

CCCCc1nc(Cl)c(/C=C/C(=O)c2cccs2)n1C
inhibition [2]: Active

CCCCc1nc(Cl)c(/C=C/C(=O)c2ccc(OC)cc2)n1C
inhibition [2]: Active

CCCCc1nc(Cl)c(/C=C/C(=O)c2ccc(Br)s2)n1C
inhibition [2]: Active

CCCCc1nc(Cl)c(/C=C/C(=O)c2cc(OC)c(OC)c(OC)c2)n1C
inhibition [2]: Active

CCCCc1nc(Cl)c(/C=C/C(=O)c2ccccc2)n1C
inhibition [2]: Active

CCCCc1nc(Cl)c(/C=C/C(=O)c2ccc3sc4ccccc4c3c2)n1C
inhibition [3]: Dose-dependent effect
IC50 [1]: 2.68 µM

CCCCc1nc(Cl)c(C2CC(c3cccc4ccccc34)=NN2C(C)=O)n1C (stereo not given)
inhibition [2]: inactive

CCCCc1nc(Cl)c(/C=C/C(=O)c2ccc(C)cc2)n1C
inhibition [2]: Active

Source: ChEMBL document CHEMBL1811899, “Synthesis and evaluation of novel 2-butyl-4-chloro-1-methylimidazole embedded chalcones and pyrazoles as angiotensin converting enzyme (ACE) inhibitors” (Bioorg Med Chem, 2011)
